m5-HT2A agonist: mouse Htr2a agonists via beta-arrestin recruitment, primary screen, cell-based, luminescence; activation, % at 7.6 µM; 0.66% of 360,000 active; CHO-K1 mHTR2A beta-arrestin complementation; percent of 30 µM serotonin response;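 active = activation above a run cutoff, the mean activation of all tested compounds plus 3 SD, cut at about 14% in these data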
EBI2 block: EBI2 receptor antagonists, beta-arrestin recruitment, primary screen, cell-based, luminescence, 7a,25-OHC stimulation, uHTS; G-protein coupled receptor 183 (Homo sapiens), P32249; 7a,25-OHC stimulated; inhibition, % at 5 µM; 0.81% of 360,000 active; in the data active = inhibition above about 38%;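 also: enzyme fragment complementation signal reports receptor beta-arrestin coupling in cells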
CXCR6 inh: CXCR6 receptor inhibitors, primary screen, cell-based, beta-arrestin, luminescence, CHO-K1 PathHunter, 1536-well; C-X-C chemokine receptor type 6 (Homo sapiens), O00574; inhibition, % at 20 µM; 0.36% of 360,000 active; AID 602244, 2012; in the data active = inhibition above about 34%, passing the limit was not always enough;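 also: antagonist mode with CXCL16 agonist at 10 nM final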
Target sequence (O00574 whole entry, looked up): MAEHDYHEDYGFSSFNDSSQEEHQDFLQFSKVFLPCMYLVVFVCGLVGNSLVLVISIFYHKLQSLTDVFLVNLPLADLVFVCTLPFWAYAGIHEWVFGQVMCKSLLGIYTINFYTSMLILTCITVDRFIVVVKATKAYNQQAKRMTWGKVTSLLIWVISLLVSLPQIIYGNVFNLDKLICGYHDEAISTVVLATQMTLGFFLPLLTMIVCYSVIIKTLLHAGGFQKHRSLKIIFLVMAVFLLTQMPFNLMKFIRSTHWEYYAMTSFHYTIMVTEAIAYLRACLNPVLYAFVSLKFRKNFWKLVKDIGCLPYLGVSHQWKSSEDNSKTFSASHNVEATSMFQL
APJ antagonist: antagonists of human apelin receptor APJ, primary screen, CHO-K1 cells, beta-arrestin complementation, luminescence; P35414; inhibition, % at 20 µM; 0.32% of 330,000 active;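 active = inhibition above about 40% at 20 µM, limit read from the data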;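 also: cells challenged with 10 nM apelin-13 agonist together with compound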
APJ ag: agonists of human apelin receptor APJ, primary screen, CHO-K1 cells, PathHunter beta-arrestin, luminescence; 0.11% of 330,000 active; P35414; 0% DMSO wells, 100% apelin; activation, % at 20 µM;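 active = activation more than six SD over the plate average, tested at 20 µM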
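Material: CHO-K1 APJ beta-arrestin complementation cell line; Input: cell density 1000 per well; Incubation: compound stimulation 90 min at 25 °C, detection 60 min; Signal: luminescence from split beta-galactosidase complementation, Galacton Star/Emerald II substrate; Controls: DMSO-only wells as negative, 10 nM Apelin-13 as positive control.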
CCR6 antag: CCR6 receptor antagonists, primary screen, cell-based, CHO-K1, luminescence, beta-arrestin, uHTS; C-C chemokine receptor type 6 (Homo sapiens), P51684; CHO-K1 CCR6 PathHunter beta-arrestin, CCL20-stimulated; inhibition, % at 20 µM; 0.49% of 340,000 active; AID 493098, 2011;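 active = compounds whose inhibition of the agonist-driven luminescence signal at 20 µM reaches about 50%, limit read from the data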;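 also: cells stimulated with CCL20 at 14 nM final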
Target sequence (P51684 whole entry, looked up): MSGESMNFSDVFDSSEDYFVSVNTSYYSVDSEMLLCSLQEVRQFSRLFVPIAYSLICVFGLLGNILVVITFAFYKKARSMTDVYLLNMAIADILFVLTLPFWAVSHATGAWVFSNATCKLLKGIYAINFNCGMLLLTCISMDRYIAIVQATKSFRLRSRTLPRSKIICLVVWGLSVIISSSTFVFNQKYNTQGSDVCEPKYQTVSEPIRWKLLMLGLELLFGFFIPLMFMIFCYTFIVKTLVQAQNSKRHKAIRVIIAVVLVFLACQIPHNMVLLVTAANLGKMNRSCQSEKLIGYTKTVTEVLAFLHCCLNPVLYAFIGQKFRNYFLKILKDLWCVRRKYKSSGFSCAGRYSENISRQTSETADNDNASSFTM
EBI2 conf: EBI2 antagonist hit retest, beta-arrestin, confirmation, cell-based, single concentration, luminescence, 7a,25-OHC stimulation; 29% of 2,400 active; AID 651997, 2013; shares compounds with EBI2 block; 7a,25-OHC antagonism; inhibition, % at 5 µM;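 active = inhibition of at least 50%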
EBI2 ag: EBI2 agonist activity of antagonist hits, confirmation, counter-screen for EBI2 antagonist project, cell-based, single concentration, agonist mode, luminescence | 2,400 tested, under 10 active | shares compounds with EBI2 block | activation, % at 5 µM | EBI2-expressing cells, 60 min; 0% vehicle, 100% 7α,25-dihydroxycholesterol control;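 active = activation of at least 50%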
bGal cs: E. coli beta-galactosidase enzyme inhibition, confirmation, counter-screen for EBI2 antagonist project, biochemical, luminescence, single concentration | shares compounds with EBI2 block | inhibition, % at 5 µM | 1% of 2,400 active | AID 652176, 2013 | purified beta-galactosidase, luminescent Galacton Star, 15 min;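 active = replicate-average signal at least 3 plate SD below neutral wells, shown as high inhibition, flagging enzyme-inhibiting false positives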;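 also: higher means stronger loss of beta-gal luminescence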
Of the large screens only hits and unclear results are named; the others gave an inactive call (follow-up assays come after a bar, where shown). Most compounds without a hit are left out; they make up all but 2.2% or so of the library.

CCOc1cc(OCC)cc(C(=O)NCCN2CCC(n3c(=O)[nH]c4ccccc43)CC2)c1	none (no result: APJ antagonist, APJ ag, CCR6 antag)
CN1CCN(C(=O)CSc2ccc(Cl)cc2)CC1	EBI2 block 46.7 | EBI2 conf inactive | EBI2 ag inactive | bGal cs inactive
N#Cc1nc(COc2ccccc2)oc1N1CCC(Cc2ccccc2)CC1	EBI2 block 70 | EBI2 conf inactive | EBI2 ag inactive | bGal cs inactive
C[C@@H](NC(=O)[C@@H]1CCCN1C(=O)[C@@H]1CCCN1C(=O)c1cccc(Cl)c1)c1ccccc1	none (no result: APJ antagonist, APJ ag, CCR6 antag)
c1cc(-c2ccc(N3CCOCC3)cc2)n2cnnc2c1	none (no result: APJ antagonist, APJ ag, CCR6 antag)
COc1ccc(NC(=O)C2(C)CCN2Cc2cccc(OC)c2F)cc1OC (stereo not given)	none (no result: APJ antagonist, APJ ag, CCR6 antag)
CCCS(=O)(=O)NC(=O)C1(C)CCCN(C(=O)c2ccc3ccccc3n2)C1 (stereo not given)	none (no result: APJ antagonist, APJ ag, CCR6 antag)
C[C@H](CO)N1C[C@H](C)[C@@H](CN(C)Cc2ccc3cccnc3c2)OCc2cnnn2CCCC1=O	none (no result: APJ antagonist, APJ ag, CCR6 antag)
Cc1ccc(NC(NC(=O)Cc2ccccc2)C(Cl)(Cl)Cl)cc1 (stereo not given)	EBI2 block 44 (no result: APJ antagonist, APJ ag) | EBI2 conf inactive | EBI2 ag inactive | bGal cs inactive
O=C(c1cc2ccccc2o1)N1CCN(S(=O)(=O)c2ccccc2)CC1	EBI2 block 75 | EBI2 conf inactive | EBI2 ag inactive | bGal cs inactive
COc1ccc(/C=N/NC(=O)Nc2cccc3nsnc23)c(OC)c1	EBI2 block 53 | EBI2 conf inactive | EBI2 ag inactive | bGal cs inactive
C/C(=N\Nc1nc2ccccc2[nH]1)c1cc2ccccc2o1	none
CCOC(=O)c1c(NC(=O)C2=C(C)NC(=S)NC2c2ccc(F)cc2F)sc(C)c1C (stereo not given)	EBI2 block 85.6 | EBI2 conf inactive | EBI2 ag inactive | bGal cs inactive
Cc1ccc(NC(=S)NNC(=S)Nc2ccc(C)cc2)cc1	none (no result: APJ antagonist, APJ ag)
CCOC(=O)C1(Cc2ccc(OC)cc2)CCN(C(=O)c2cc3ccccc3[nH]2)CC1	EBI2 block 67.4 | EBI2 conf inactive | EBI2 ag inactive | bGal cs inactive
COc1ccc(-n2nnc3c(SCC(=O)N4CCCc5ccccc54)ncnc32)cc1	EBI2 block 42 | EBI2 conf inactive | EBI2 ag inactive | bGal cs inactive
Cc1ccc(NCCC(=O)c2ccc(Br)cc2)cc1	none
OCCN1CCN(c2ncnc3c2ncn3[C@H]2CN(Cc3ccncc3)C[C@@H](CO)O2)CC1	none (no result: APJ antagonist, APJ ag, CCR6 antag)
COC(=O)c1[nH]c2cc(OC)ccc2c1NC(=O)CN1CCN(c2cccc(C)c2)C(C)C1 (stereo not given)	EBI2 block 72.5 | EBI2 conf 69.7 | EBI2 ag inactive | bGal cs inactive
Cc1c(C(=O)N2CCN(C(=O)c3ccccc3)CC2)oc2ccc(F)cc12	EBI2 block 51 | EBI2 conf inactive | EBI2 ag inactive | bGal cs inactive
O=C1C(O)=CC(=C(c2ccccc2)c2ccccc2)c2ccccc21	none (no result: APJ antagonist, APJ ag)
COc1cccc(OCC(O)CN2CCC(CN3C(=O)c4cccc5cccc(c45)C3=O)CC2)c1 (stereo not given)	none
Cc1ccc(NCCC(=O)c2ccccc2)cc1Cl	none
CCOC(=O)Cn1cnc2c(cnn2-c2ccc(OC)cc2)c1=O	none
Cc1c(C(=O)N2CCN(S(=O)(=O)c3ccccc3)CC2)oc2ccc(Br)cc12	EBI2 block 58 | EBI2 conf inactive | EBI2 ag inactive | bGal cs inactive
Cc1ccc([C@H]2C[C@@H](O)[C@H](n3cc(C4CC4)nn3)CN2C(=O)c2cccs2)cc1	none (no result: APJ antagonist, APJ ag, CCR6 antag)
O=C(Nc1nc(-c2cccs2)cs1)c1ccc(S(=O)(=O)N2CCCCC2)cc1	EBI2 block 42 | EBI2 conf inactive | EBI2 ag inactive | bGal cs inactive
CSc1ccc(/C=C/C(=O)c2ccc(NC(=O)Cc3ccccc3)cc2)cc1	EBI2 block 92.0 | EBI2 conf 80.2 | EBI2 ag inactive | bGal cs inactive
COc1ccc(NC(=O)/C(C#N)=C/c2c(C)nn(-c3ccc(F)cc3)c2Cl)cc1OC	EBI2 block 70 | EBI2 conf 53 | EBI2 ag inactive | bGal cs inactive
OCCN1CCN(c2ncnc3c2ncn3[C@H]2CN(Cc3cccs3)C[C@@H](CO)O2)CC1	none (no result: APJ antagonist, APJ ag, CCR6 antag)
O=C(CSc1ccc(Cl)cc1)N1CCN(c2ncc(C(F)(F)F)cc2Cl)CC1	EBI2 block 83.9 | EBI2 conf 70.1 | EBI2 ag inactive | bGal cs inactive
COC(=O)c1ccc2nc(-c3cccc(Cl)c3)c(Cc3ccsc3)n2c1	none (no result: APJ antagonist, APJ ag, CCR6 antag)
C(=N\N(c1ccccc1)c1ccccc1)/c1ccc(N2CCOCC2)s1	EBI2 block 56.1 | EBI2 conf inactive | EBI2 ag inactive | bGal cs inactive
c1ccc(CNc2nc(NCC3CC3)nc3cc(-c4ccccc4)sc23)cc1	EBI2 block 63 (no result: APJ antagonist, APJ ag, CCR6 antag) | EBI2 conf inactive | EBI2 ag inactive | bGal cs inactive
N#Cc1ccc(C23CC4(C2)[C@H](CN(Cc2cccnc2)[C@@H]4c2ccccc2)C3c2ccccc2)cc1 (stereo not given in full)	EBI2 block 72 | EBI2 conf inactive | EBI2 ag inactive | bGal cs inactive
Cc1[nH]c(-c2ccc(F)cc2)cc1C(=O)N1CCN(c2ccccc2F)CC1	EBI2 block 90.9 | EBI2 conf 85.2 | EBI2 ag inactive | bGal cs inactive
COc1cc(Br)c(/C=C/c2ccc3cccc(O)c3n2)cc1OC	none
CCOc1ccc(S(=O)(=O)c2c(C(=O)c3ccc(C)cc3)cnc3cc4c(cc23)OCCO4)cc1	EBI2 block 46.6 | EBI2 conf inactive | EBI2 ag inactive | bGal cs inactive
O=C(c1cc2ccccc2o1)N1CCN(S(=O)(=O)/C=C/c2ccccc2)CC1	EBI2 block 92 | EBI2 conf 86 | EBI2 ag inactive | bGal cs inactive
COc1ccccc1-c1cc(NC=O)c2ncc(-c3cccc(C(=O)N(C)C)c3)n2c1	EBI2 block 75 (no result: APJ antagonist, APJ ag, CCR6 antag) | EBI2 conf inactive | EBI2 ag inactive | bGal cs inactive
CCOC(=O)c1c(NC(=O)c2cccc(N3C(=O)CCC3=O)c2)sc(C)c1C	none
